Source: ChEMBL document CHEMBL4819084, “Discovery of 3,5-dimethylisoxazole derivatives as novel, potent inhibitors for bromodomain and extraterminal domain (BET) family” (Bioorg Med Chem, 2021)

Experiments:
[1] = Cytotoxicity against human MCF-10A cells assessed as inhibition of cell proliferation at 2 uM incubated for 48 hrs by MTT assay; assay type: cell-based
Summary of the method: (§1)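 Cryopreserved cells thawed at 37 °C, cultured one day, then seeded at 5000–10,000 cells/well in 96-well plates and left overnight to attach. Compound added at a single concentration or as a gradient series and incubated 48 h. MTT solution added and absorbance read.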

[2] = system: CT26; assay: Antiproliferative activity against […] assessed as inhibition of cell proliferation at 2 uM incubated for 48 hrs by MTT assay relative to control; assay type: functional; details: Mus musculus; summary of the method: as §1
[3] = system: MCF7; assay: Antiproliferative activity against human MCF7 cells assessed as inhibition of cell proliferation at 2 uM incubated for 48 hrs by MTT assay relative to control; assay type: functional; summary of the method: as §1
[4] = system: HepG2; assay: Antiproliferative activity against human HepG2 cells assessed as inhibition of cell proliferation at 2 uM incubated for 48 hrs by MTT assay relative to control; assay type: functional; summary of the method: as §1
[5] = system: HCT-116; assay: Antiproliferative activity against human HCT-116 cells assessed as inhibition of cell proliferation at 2 uM incubated for 48 hrs by MTT assay relative to control; assay type: functional; summary of the method: as §1
[6] = system: U-266; assay: Antiproliferative activity against human U-266 cells assessed as inhibition of cell proliferation at 0.1 uM incubated for 48 hrs by MTT assay relative to control; assay type: functional; summary of the method: as §1
[7] = system: CT26; assay: Antiproliferative activity against […] assessed as inhibition of cell proliferation incubated for 48 hrs by MTT assay; assay type: functional, cell-based; details: Mus musculus, CT26, 48 h; summary of the method: as §1
[8] = system: HepG2; assay: Antiproliferative activity against human HepG2 cells assessed as inhibition of cell proliferation incubated for 48 hrs by MTT assay; assay type: functional, cell-based; details: HepG2, 48 h; summary of the method: as §1
[9] = system: U-266; assay: Antiproliferative activity against human U-266 cells assessed as inhibition of cell proliferation incubated for 48 hrs by MTT assay; assay type: functional, cell-based; details: U-266, 48 h; summary of the method: as §1
[10] = molecular target: Bromodomain-containing protein 4 (Homo sapiens, UniProt O60885); assay: Inhibition of BRD4-BD1 (unknown origin) preincubated for 15 mins followed by substrate addition and measured after 1 hr

Row | SMILES | inhibition at 48 h, 2 µM [1] | inhibition at 2 µM [2] | inhibition at 2 µM [3] | inhibition at 2 µM [4] | inhibition at 2 µM [5] | inhibition at 0.1 µM [6] | IC50 [7] | IC50 [8] | IC50 [9] | IC50 [10]
1 | Cc1sc2c(c1C)C(c1ccc(Cl)cc1)=N[C@@H](CC(=O)OC(C)(C)C)c1nnc(C)n1-2 | 6.5% | 37.9% | 35.4% | 22.2% | 30.3% | 35.7% | 28.7 µM | 18.4 µM | 3.45 µM | –
2 | Cc1noc(C)c1-c1ccc2c(c1)C(c1ccccc1)N(CCCCCCN1CCN(c3ccc4nnc(Cl)n4n3)CC1)C(=O)N2C (stereo not given) | 5.3% | 20.3% | 33.1% | 51.9% | 44.7% | 45.5% | 7.95 µM | 9.45 µM | 2.12 µM | 0.0031 µM
3 | Cc1noc(C)c1-c1ccc2c(c1)C(c1ccccc1)N(Cc1csc(-c3ccccc3)n1)C(=O)N2C (stereo not given) | 4.4% | 23.5% | 17.5% | 34% | 28.4% | 10.4% | – | – | – | –
4 | Cc1nc(-c2ccccc2)sc1CN1C(=O)N(C)c2ccc(-c3c(C)noc3C)cc2C1c1ccccc1 (stereo not given) | 4.9% | 20.1% | 35.1% | 29.2% | 28.3% | 7.19% | – | – | – | –
5 | Cc1noc(C)c1-c1ccc2c(c1)C(c1ccccc1)NC(=O)N2C (stereo not given) | 6.8% | 44% | 33.5% | 32.5% | 27.8% | 13.1% | 36 µM | 18.8 µM | 35.4 µM | 0.053 µM
6 | Cc1noc(C)c1-c1ccc2c(c1)C(c1ccccc1)N(CCCCCCCC(=O)N1CCN(c3ccc4nnc(Cl)n4n3)CC1)C(=O)N2C (stereo not given) | 0.5% | 8.8% | 28.7% | 13.6% | 14.1% | 8.5% | – | – | – | 0.037 µM
7 | Cc1nc(-c2ccc(F)cc2)sc1CN1C(=O)N(C)c2ccc(-c3c(C)noc3C)cc2C1c1ccccc1 (stereo not given) | 6.5% | 28.8% | 33.4% | 26.4% | 26% | 10% | – | – | – | –
8 | Cc1noc(C)c1-c1ccc2c(c1)C(c1ccccc1)N(Cc1nnc(-c3ccc(F)cc3)o1)C(=O)N2C (stereo not given) | 0.7% | 24% | 26.7% | 52.8% | 36.6% | 26.8% | – | – | – | 0.058 µM
9 | Cc1noc(C)c1-c1ccc2c(c1)C(c1ccccc1)N(Cc1nnc(-c3ccccc3)o1)C(=O)N2C (stereo not given) | 12.4% | 30.1% | 34.1% | 34.7% | 31.4% | 26.7% | 21.2 µM | 19.5 µM | 3.45 µM | 0.055 µM
10 | Cc1noc(C)c1-c1ccc2c(c1)C(c1ccccc1)N(CCOCCN1CCN(c3ccc4nnc(Cl)n4n3)CC1)C(=O)N2C (stereo not given) | 6% | 25.1% | 34.7% | 36.7% | 18.7% | 29.5% | 22.9 µM | 21 µM | 3.05 µM | 0.012 µM
11 | Cc1noc(C)c1-c1ccc2c(c1)C(c1ccccc1)N(CCCCBr)C(=O)N2C (stereo not given) | – | – | – | – | – | – | – | – | – | 0.013 µM
12 | Cc1noc(C)c1-c1ccc2c(c1)C(c1ccccc1)N(Cc1nc(-c3ccccc3)cs1)C(=O)N2C (stereo not given) | 2.7% | 15.5% | 29.1% | 44.5% | 26.7% | 12.7% | – | – | – | –
13 | Cc1noc(C)c1-c1ccc2c(c1)C(c1ccccc1)N(CCCCCN1CCN(c3ccc4nnc(Cl)n4n3)CC1)C(=O)N2C (stereo not given) | 9.3% | 33.8% | 33.4% | 39.8% | 39% | 48.4% | 11.8 µM | 14 µM | 1.99 µM | 0.0088 µM
14 | Cc1noc(C)c1-c1ccc2c(c1)C(c1ccccc1)N(Cc1csc(-c3ccc(F)cc3)n1)C(=O)N2C (stereo not given) | 6.8% | 17% | 37.9% | 31.3% | 31.8% | 8.4% | – | – | – | –
15 | Cc1noc(C)c1-c1ccc2c(c1)C(c1ccccc1)N(CC(=O)N1CCN(c3ccc4nnc(Cl)n4n3)CC1)C(=O)N2C (stereo not given) | 10.9% | 27.5% | 33.4% | 28.5% | 48.9% | 19.8% | – | – | – | 0.0056 µM
16 | CCS(=O)(=O)Nc1ccc(Oc2ccc(F)cc2F)c(-c2cn(C)c(=O)c3[nH]ccc23)c1 [MIVEBRESIB] | – | – | – | – | – | – | 48.3 µM | – | 2.03 µM | –
17 | Cc1noc(C)c1-c1ccc2c(c1)C(c1ccccc1)N(Cc1nnc(-c3ccccc3)s1)C(=O)N2C (stereo not given) | 3.3% | 28.1% | 35.7% | 35.2% | 26.9% | 20.3% | – | – | – | 0.074 µM
18 | Cc1noc(C)c1-c1ccc2c(c1)C(c1ccccc1)N(CCCCCC(=O)N1CCN(c3ccc4nnc(Cl)n4n3)CC1)C(=O)N2C (stereo not given) | 14.7% | 25.1% | 33.6% | 30.7% | 38.4% | 31.3% | – | – | – | 0.0092 µM
19 | Cc1noc(C)c1-c1ccc2c(c1)C(c1ccccc1)N(Cc1ncc(-c3ccccc3)o1)C(=O)N2C (stereo not given) | 3.7% | 21.2% | 34% | 50.6% | 30% | 15.1% | – | – | – | 0.105 µM
20 | Cc1noc(C)c1-c1ccc2c(c1)C(c1ccccc1)N(Cc1nc(-c3ccc(F)cc3)cs1)C(=O)N2C (stereo not given) | 8.5% | 16.4% | 27.4% | 41.1% | 33.3% | 12.6% | – | – | – | –
